Experiments:
Type in all cases: cell-based
Raji [1] = experiment: Inhibition of 12-O-tetradecanoylphorbol-13-acetate-induced EBV-early antigen activation in human Raji cells assessed as EA activation at 100 molar ratio after 48 hrs relative to TPA; design: scale not given: the % may be the effect or the level left; conditions: human gammaherpesvirus 4
Method in brief: (§1)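 EBV genome-carrying nonproducer Raji lymphoblastoid cells grown in 10% FBS RPMI 1640. Cells were incubated at 37 °C for 48 h with n-butyric acid (4 mM) and TPA (32 pmol, 20 ng/mL) in DMSO, plus test compound in DMSO. Smears were stained with EA-positive nasopharyngeal carcinoma patient sera and read by indirect immunofluorescence, counting ≥500 cells per assay, run twice. Average EA induction is expressed relative to butyrate+TPA control.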

Raji [2] = experiment: Inhibition of 12-O-tetradecanoylphorbol-13-acetate-induced EBV-early antigen activation in human Raji cells assessed as EA activation at 10 molar ratio after 48 hrs relative to TPA; design: scale not given: the % may be the effect or the level left; conditions: human gammaherpesvirus 4; method in brief: as §1
Raji [3] = experiment: Inhibition of 12-O-tetradecanoylphorbol-13-acetate-induced EBV-early antigen activation in human Raji cells assessed as EA activation at 500 molar ratio after 48 hrs relative to TPA; design: scale not given: the % may be the effect or the level left; conditions: human gammaherpesvirus 4; method in brief: as §1
Raji [4] = experiment: Inhibition of 12-O-tetradecanoylphorbol-13-acetate-induced EBV-early antigen activation in human Raji cells assessed as EA activation at 1000 molar ratio after 48 hrs relative to TPA; design: scale not given: the % may be the effect or the level left; conditions: human gammaherpesvirus 4; method in brief: as §1
[5] = Cytotoxicity against human Raji cells assessed as cell viability at 1000 molar ratio by trypan blue assay; conditions: read-out: Activity

| SMILES | Activity (Raji [1]) | Activity (Raji [2]) | Activity (Raji [3]) | Activity (Raji [4]) | viability at 1000 molar ratio [5] |
| --- | --- | --- | --- | --- | --- |
| C[C@@]12C[C@H](O)[C@@H]3[C@@](CC[C@H]4[C@@]3(C)CCC[C@@]4(C)C(=O)O)(CC1=O)C2 | 74.1% | 91% | 39.8% | 4% | 60% |
| CC1=C(/C=C/C(C)=C/C=C/C(C)=C/C=C/C=C(C)/C=C/C=C(C)/C=C/C2=C(C)CCCC2(C)C)C(C)(C)CCC1 |  | 100% |  | 8.6% |  |
| C[C@@]12CC[C@H]3[C@]4(C)CCC[C@@](C)(C(=O)O)[C@H]4C[C@H](O)[C@]3(CC1=O)C2 | 76.3% | 94.6% | 41.7% | 6.9% | 60% |
| C[C@@]12CC[C@@H]3[C@@](CC[C@H]4[C@@]3(C)CCC[C@@]4(C)C(=O)O)(CC1=O)C2 [ISOSTEVIOL] | 80% | 98.8% | 46.7% | 12.3% | 60% |
| C[C@@]12CCC[C@@](C)(C(=O)O)[C@H]1CC[C@@]13CC(=O)[C@@](CO)(CC[C@H]12)C3 | 77% | 95.7% | 42.6% | 8.2% | 60% |
| C[C@@]12CCC[C@@](C)(C(=O)O)[C@H]1CC[C@]13CC(=O)[C@](C)(C1)[C@H](O)C[C@H]32 | 75.1% | 93.2% | 40% | 5.7% | 60% |
| C[C@@]12CC[C@@H]3[C@@](CC1=O)(C2)C(=O)C[C@H]1[C@@]3(C)CCC[C@@]1(C)C(=O)O | 72.3% | 94.5% | 35.1% | 7.4% | 60% |
| C=C1C[C@@]23CC[C@H]4[C@@](C)(CCC[C@@]4(C)C(=O)O[C@@H]4O[C@H](CO)[C@@H](O)[C@H](O)[C@H]4O)[C@@H]2CC[C@]1(O[C@@H]1O[C@H](CO)[C@@H](O)[C@H](O)[C@H]1O[C@@H]1O[C@H](CO)[C@@H](O)[C@H](O)[C@H]1O)C3 [STEVIOSIDE] | 78.9% | 100% | 46.2% | 12.5% | 60% |

Reference: ChEMBL document CHEMBL1146501, “Microbial transformation of isosteviol and inhibitory effects on Epstein-Barr virus activation of the transformation products” (J Nat Prod, 2004)
